# Laboratory results as given in ChEMBL document CHEMBL3286113, “New potent antibacterial oxazolidinone (MRX-I) with an improved class safety profile” (J Med Chem, 2014).
# How the values were obtained:
# Rattus norvegicus [1] = experiment: Dose normalized Cmax in po dosed rat; assay type: ADME, organism-based; conditions: in vivo
# Streptococcus agalactiae = experiment: Antibacterial activity against Streptococcus agalactiae; assay type: functional
# [2] = Half life in po dosed dog; assay type: ADME, organism-based, Canis lupus familiaris; conditions: in vivo
# [3] = Elimination half life in fasted human at 900 mg, po administered as single dose; assay type: ADME, organism-based; conditions: in vivo, read-out: beta t1/2 (converted)
# Summary of the method: (§1)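 Healthy volunteers (12; six of each sex) in a three-period Latin-square crossover. Each received single oral doses of 300, 600 and 900 mg under fasting conditions, with a 1-week washout between doses. Parameters from a noncompartmental model.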
# Enterococcus faecalis [4] = experiment: Antibacterial activity against vancomycin-resistant Enterococcus faecalis isolate EFL 4041; assay type: functional
# [5] = Cmax in female rat at 5 mg/kg, po; assay type: ADME, organism-based; parameters: dose 5 mg/kg, route oral; conditions: in vivo
# Staphylococcus aureus [6] = experiment: Antibacterial activity against Staphylococcus aureus measured after 1 serial passage; assay type: functional
# [7] = Cmax in human at 600 mg, po administered as single dose with meal measured on day 1; assay type: ADME, organism-based; parameters: dose 600 mg, route oral; conditions: in vivo
# Summary of the method: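 Randomized, double-blind, placebo-controlled multiple-dose study in 32 healthy subjects, half male and half female. Each dose was taken with a meal, at 600 or 800 mg, 28 doses over 15 days. A single dose on days 1 and 15 gave full PK; BID (Q12h) dosing ran on days 2–14.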
# Rattus norvegicus [8] = experiment: Toxicity in female rat assessed as effect on platelet count at 200 to 300 mg/kg/day, po bid administered for 4 weeks (reference value: 654.6 x 10^9/L); assay type: organism-based; parameters: route oral; conditions: in vivo, 672 h
# Staphylococcus aureus [9] = experiment: Antibacterial activity against methicillin-resistant Staphylococcus aureus isolate 0612 in po dosed mouse systemic infection model; assay type: functional; conditions: isolate 0612, po
# Enterococcus faecalis [10] = experiment: Bacteriostatic activity against vancomycin-sensitive Enterococcus faecalis; assay type: functional
# Streptococcus pneumoniae [11] = experiment: Bactericidal activity against penicillin-resistant Streptococcus pneumoniae; assay type: functional
# Streptococcus pyogenes = experiment: Antibacterial activity against Streptococcus pyogenes; assay type: functional
# [12] = AUC (0 to infinity) in fasted human at 900 mg, po administered as single dose; assay type: ADME, organism-based; parameters: dose 900 mg, route oral, time infinity; conditions: plasma
# Summary of the method: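 Single-dose, three-period Latin-square crossover in 12 healthy volunteers (6 of each gender). Each received single oral 300, 600 and 900 mg doses under fasting conditions, with a 1-week washout between doses. PK parameters, including AUC0−inf, came from a noncompartmental model.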
# Enterococcus faecium = experiment: Bacteriostatic activity against vancomycin-sensitive Enterococcus faecium; assay type: functional
# Rattus norvegicus [13] = experiment: Toxicity in female rat assessed as effect on reticulocyte count at 100 mg/kg/day, po bid administered for 4 weeks (reference value: 1.48%); assay type: organism-based; parameters: route oral; conditions: in vivo, 672 h
# [14] = Tmax in female rat at 5 mg/kg, po; assay type: ADME, organism-based; parameters: dose 5 mg/kg, route oral; conditions: in vivo
# Summary of the method: (§2)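 Male and female rats received single oral doses of 5, 15 or 45 mg/kg, with 5 mg/kg iv as a reference arm. Tmax was read from the plasma concentration–time profile for each gender.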
# MAO-A [15] = target: T1, MAO-A (Homo sapiens, UniProt P21397); experiment: Ratio of compound IC50 to linezolid IC50 for human recombinant MAO-A by luciferin-based luminescence assay; assay type: ADME; conditions: read-out: Ratio IC50
# Rattus norvegicus [16] = experiment: Toxicity in rat assessed as mortality at 20 to 300 mg/kg, po bid administered for 4 weeks measured on day 1 to day 28; assay type: organism-based; parameters: dose 20-300 mg/kg, route oral; conditions: in vivo, 672 h
# Summary of the method: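 Rats, 10 per gender per group, given drug orally twice daily at 20, 100 and 200/300 mg/kg/day for 4 weeks, then a 4-week recovery period. The top dose of 200 mg/kg/day was raised to 300 mg/kg/day on day 15. The comparator was dosed the same way at 100 and 200 mg/kg/day. Monitoring covered mortality, body weight, hematology and bone marrow, with blood taken for TK on days 1, 14 and 28.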
# [17] = Elimination half life in fasted human at 300 mg, po administered as single dose; assay type: ADME, organism-based; conditions: in vivo, read-out: beta t1/2 (converted); summary of the method: as §1
# MAO-A [18] = target: T1, MAO-A; experiment: Ratio of compound IC50 to linezolid IC50 for MAO-A (unknown origin) by fluorescence plate reader analysis; assay type: ADME
# Enterococcus faecalis [19] = experiment: Antibacterial activity against vancomycin-sensitive/high-level gentamycin-resistant Enterococcus faecalis isolate HH22; assay type: functional; conditions: EnGen0297
# Staphylococcus aureus [20] = experiment: Antibacterial activity against methicillin-resistant Staphylococcus aureus isolate 0605 in mouse thigh infection model assessed as reduction of log10 CFU per thigh at 10 mg/kg, po; assay type: functional
# Streptococcus pneumoniae [21] = experiment: Antibacterial activity against penicillin intermediate-sensitive Streptococcus pneumoniae ATCC 49619 clinical isolate; assay type: functional
# [22] = Tmax in human at 900 mg, po administered as single dose at 30 mins post fat meal; assay type: ADME, organism-based; conditions: in vivo
# Summary of the method: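 Crossover study in 12 healthy subjects (six per gender). A single oral 900 mg dose was given either fasting or 30 min after a fat-containing meal. Tmax was taken from plasma PK.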
# Staphylococcus aureus [23] = experiment: Antibacterial activity against methicillin-sensitive Staphylococcus aureus ATCC 29213 in mouse thigh infection model assessed as reduction of log10 CFU per thigh at 20 mg/kg, po; assay type: functional
# Summary of the method: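 Mouse thigh infection with S. aureus ATCC29213 (MSSA), 10 animals per dosing group. Oral doses were 5, 10, 20, 40 and 80 mg/kg. The read-out was log CFU per thigh after treatment, and the reduction (ΔLogCFU/thigh) was reported.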
# Rattus norvegicus [24] = experiment: Toxicity in female rat assessed as effect on RBC count at 20 mg/kg/day, po bid administered for 4 weeks (reference value: 7.28 x 10^12/L); assay type: organism-based; parameters: route oral; conditions: in vivo, 672 h
# Canis familiaris = species on record: Canis familiaris; experiment: Drug uptake in dog measured over 7 days; assay type: ADME, organism-based, Canis lupus familiaris; conditions: in vivo, 168 h
# [25] = Half life in male rat at 45 mg/kg, po; assay type: ADME, organism-based; parameters: dose 45 mg/kg, route oral; conditions: in vivo
# Rattus norvegicus [26] = experiment: Toxicity in rat assessed as rate of body weight gain at 100 mg/kg, po bid measured over 4 weeks of test period; assay type: organism-based; parameters: dose 100 mg/kg, route oral; conditions: in vivo, 672 h
# Cytochrome P450 3A4 = Cytochrome P450 3A4 (Homo sapiens, UniProt P08684); experiment: Inhibition of CYP3A4 (unknown origin) at 1 to 200 uM; assay type: ADME
# [27] = Elimination half life in fasted human at 600 mg, po administered as single dose; assay type: ADME, organism-based; conditions: in vivo, read-out: beta t1/2 (converted); summary of the method: as §1
# [28] = AUC (0 to 24 hrs) in female rat at 100 mg/kg/day, po bid administered for 4 weeks; assay type: ADME, organism-based; parameters: time < 24 hr, dose 100 mg/kg/day, route oral; conditions: plasma
# Summary of the method: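 Repeat-dose toxicity study in rats (10/gender/group) dosed orally twice daily for 4 weeks, then a 4-week recovery period; the top dose was raised from 200 to 300 mg/kg/day on day 15. Blood was taken on days 1, 14 and 28 for toxicokinetics, and AUC0−24 was reported for females.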
# [29] = AUC (0 to t) in male rat at 15 mg/kg, po; assay type: ADME, organism-based; parameters: dose 15 mg/kg, route oral; conditions: plasma
# Summary of the method: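 Rat PK by gender, with single oral doses of 5, 15 and 45 mg/kg and an iv dose of 5 mg/kg. Tmax, Cmax, T1/2 and AUC0−t were reported per gender.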
# [30] = Cmax in male rat at 5 mg/kg, po; assay type: ADME, organism-based; parameters: dose 5 mg/kg, route oral; conditions: in vivo
# Staphylococcus aureus [31] = experiment: Antibacterial activity against Staphylococcus aureus assessed as time required for growth inhibition; assay type: functional
# [32] = Tmax in female rat at 15 mg/kg, po; assay type: ADME, organism-based; parameters: dose 15 mg/kg, route oral; conditions: in vivo; summary of the method: as §2
# Staphylococcus aureus [33] = experiment: Antibacterial activity against methicillin-resistant Staphylococcus aureus isolate 0605 in po dosed mouse systemic infection model; assay type: functional; conditions: isolate 0605, po
# T1 sequence (P21397 whole entry): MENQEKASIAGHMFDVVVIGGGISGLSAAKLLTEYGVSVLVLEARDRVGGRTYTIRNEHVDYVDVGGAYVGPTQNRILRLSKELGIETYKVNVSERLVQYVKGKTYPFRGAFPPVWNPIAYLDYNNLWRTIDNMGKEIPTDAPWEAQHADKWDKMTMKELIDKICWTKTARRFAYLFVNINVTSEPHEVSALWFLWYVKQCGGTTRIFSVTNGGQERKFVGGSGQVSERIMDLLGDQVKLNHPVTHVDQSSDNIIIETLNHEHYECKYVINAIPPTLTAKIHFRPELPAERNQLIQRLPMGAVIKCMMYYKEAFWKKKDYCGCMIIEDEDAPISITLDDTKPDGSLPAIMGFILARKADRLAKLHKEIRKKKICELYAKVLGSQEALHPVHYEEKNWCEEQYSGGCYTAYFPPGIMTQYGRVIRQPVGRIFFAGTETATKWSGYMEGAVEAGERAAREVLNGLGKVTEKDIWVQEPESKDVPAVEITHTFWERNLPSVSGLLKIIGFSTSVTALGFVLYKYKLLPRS
# Chain of Cytochrome P450 3A4 (P08684 whole entry): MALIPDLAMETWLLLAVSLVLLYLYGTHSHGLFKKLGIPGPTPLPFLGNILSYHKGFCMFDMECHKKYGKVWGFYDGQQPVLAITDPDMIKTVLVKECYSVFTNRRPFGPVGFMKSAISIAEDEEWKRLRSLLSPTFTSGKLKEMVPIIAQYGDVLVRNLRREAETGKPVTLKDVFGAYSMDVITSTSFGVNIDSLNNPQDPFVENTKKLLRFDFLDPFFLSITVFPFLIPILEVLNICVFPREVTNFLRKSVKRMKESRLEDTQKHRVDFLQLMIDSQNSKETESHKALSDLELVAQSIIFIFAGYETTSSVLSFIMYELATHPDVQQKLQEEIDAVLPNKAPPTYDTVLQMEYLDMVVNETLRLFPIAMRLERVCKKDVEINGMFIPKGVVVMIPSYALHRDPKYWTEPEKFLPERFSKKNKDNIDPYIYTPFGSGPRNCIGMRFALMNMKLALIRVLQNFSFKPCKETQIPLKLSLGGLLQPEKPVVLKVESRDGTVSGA
structure (smiles),measurement,setting,value
O=C1C=CN(c2c(F)cc(N3C[C@H](CNc4ccon4)OC3=O)c(F)c2F)CC1 [CONTEZOLID],Cmax/dose,Rattus norvegicus [1],1065 ng/mL/(mg/kg)
same,MIC50,Streptococcus agalactiae,1 µg/mL
same,MIC90,Streptococcus agalactiae,1 µg/mL
same,half-life,[2],3 h
same,half-life,[3],4.9 h
same,MIC,Enterococcus faecalis [4],1 µg/mL
same,Cmax,[5],9390 ng/mL
same,MIC,Staphylococcus aureus [6],2 µg/mL
same,Cmax,[7],20300 ng/mL
same,Activity,Rattus norvegicus [8],464.2 ×10⁹ /L
same,ED50,Staphylococcus aureus [9],7.2 mg/kg
same,MIC50,Enterococcus faecalis [10],1 µg/mL
same,MIC90,Enterococcus faecalis [10],1 µg/mL
same,MIC50,Streptococcus pneumoniae [11],0.5 µg/mL
same,MIC90,Streptococcus pneumoniae [11],0.5 µg/mL
same,MIC50,Streptococcus pyogenes,0.5 µg/mL
same,MIC90,Streptococcus pyogenes,1 µg/mL
same,AUC(0-inf),[12],59200 ng·h/mL
same,MIC50,Enterococcus faecium,1 µg/mL
same,MIC90,Enterococcus faecium,1 µg/mL
same,Activity,Rattus norvegicus [13],1.46%
same,Tmax,[14],0.67 h
same,selectivity ratio,MAO-A [15],3
same,Activity,Rattus norvegicus [16],Non-toxic
same,half-life,[17],2.18 h
same,selectivity ratio,MAO-A [18],5.2
same,MIC,Enterococcus faecalis [19],2 µg/mL
same,deltalog10CFU,Staphylococcus aureus [20],2.47
same,MIC,Streptococcus pneumoniae [21],1 µg/mL
same,Tmax,[22],1.63 h
same,deltalog10CFU,Staphylococcus aureus [23],3.33
same,Activity,Rattus norvegicus [24],6.82 ×10¹² /L
same,Drug uptake,Canis familiaris,Not Active
same,half-life,[25],1.07 h
same,Activity,Rattus norvegicus [26],Non-toxic
same,inhibition (INH),Cytochrome P450 3A4,Not Active
same,half-life,[27],3.31 h
same,AUC at 24 h,[28],319000 ng·h/mL
same,AUC(0-t),[29],34300 ng·h/mL
same,Cmax,[30],4600 ng/mL
same,Time,Staphylococcus aureus [31],1.6 h
same,Tmax,[32],1.17 h
same,ED50,Staphylococcus aureus [33],12 mg/kg
